The list is not random: actives were taken first. Their share in the collection is about 2.2%.
S100A4 inh HTS: blocks human S100A4 binding to myosin IIA peptide; inhibition, % at 10.7 µM; S100A4/TAMRA-MyoIIA peptide fluorescence polarization; 0.14% of 360,000 active; P26447;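 active means mean inhibition of at least 70% across replicates, with every replicate also reaching that level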
Target sequence (P26447 whole entry, looked up): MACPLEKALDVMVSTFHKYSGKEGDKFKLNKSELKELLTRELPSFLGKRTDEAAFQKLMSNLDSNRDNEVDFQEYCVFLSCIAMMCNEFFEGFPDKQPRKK
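Material: S100A4 monomer (human). Medium: Calcium-containing HEPES buffer, pH 7.2. Probe or stimulus: labelled myosin peptide probe, 5 nM. Compound dosing: one concentration per compound. Timing: polarization read 5 min after assay mix addition, stable 5–60 min. Benchmarks: DMSO as neutral control, TFP as positive control.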
FGF22 binding: shifts melting point of recombinant human FGF22. Q9HCT0. recombinant FGF22 thermal shift, SYPRO orange fluorescence; percent of sucrose octasulfate shift, DMSO zero. activity (Tm shift, normalised), % at 9.99 µM. 1.5% of 340,000 active. AID 651658;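 active means mean Tm shift, scaled 0 neutral to 100 positive control, at about 1.3% or above, every replicate too, limit read from the data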
Target sequence (Q9HCT0 whole entry, looked up): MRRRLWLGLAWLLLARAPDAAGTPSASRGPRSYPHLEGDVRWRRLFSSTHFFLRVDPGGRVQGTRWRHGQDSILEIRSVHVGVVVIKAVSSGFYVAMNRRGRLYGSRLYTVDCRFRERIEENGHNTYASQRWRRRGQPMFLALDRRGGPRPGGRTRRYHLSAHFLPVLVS
dFosB act: mouse delta FosB homodimer activation. P13346. purified delta FosB, TAMRA-CDK5 oligo fluorescence polarization; percent of positive-control signal above neutral wells. activation, % at 25 µM. 0.99% of 340,000 active. AID 493131;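 active means mean activation above about 17%, with every replicate also reaching it, limit read from the data, passing the limit was not always enough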
Target sequence (P13346 whole entry, looked up): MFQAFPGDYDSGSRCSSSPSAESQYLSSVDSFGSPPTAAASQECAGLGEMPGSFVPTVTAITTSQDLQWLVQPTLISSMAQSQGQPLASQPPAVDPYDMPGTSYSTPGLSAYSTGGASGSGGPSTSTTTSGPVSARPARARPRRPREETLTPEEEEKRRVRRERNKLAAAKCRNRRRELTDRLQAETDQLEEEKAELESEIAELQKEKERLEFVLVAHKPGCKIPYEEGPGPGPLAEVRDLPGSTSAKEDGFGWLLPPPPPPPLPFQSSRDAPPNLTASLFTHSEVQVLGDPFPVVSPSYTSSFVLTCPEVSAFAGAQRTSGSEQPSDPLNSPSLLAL
F508del corr: CFTR F508del correction in bronchial cells | CFBE cells, YFP halide quenching; stimulated with forskolin plus potentiator P3; % fluorescence drop versus neutral controls | activity (quench increase), % at 7.58 µM | 0.36% of 350,000 active | AID 720511;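 active means mean added fluorescence quench of at least 8% versus neutral control, with both replicates also reaching 8%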;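 further: cells transiently co-express mutant CFTR-F508del with the halide-sensitive YFP; corrector assay measuring rescue of mutant channel to the surface after 24 h compound exposure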
Large screens that a line does not name were inactive.

C[C@@H]1CCCCO[C@@H](CN(C)C(=O)NC2CCCCC2)[C@@H](C)CN([C@@H](C)CO)C(=O)c2cc(N(C)C)ccc2O1	none (no result: FGF22 binding, dFosB act)
O=C(NNS(=O)(=O)c1ccc(Br)cc1)C1CCCCC1	FGF22 binding 43
CC(C)c1ccc(NC(=O)COC(=O)COc2ccccc2)cc1	FGF22 binding 43
CCNc1ccc(C(=O)OCC(=O)N(Cc2ccccc2)C(C)(C)C)cc1[N+](=O)[O-]	FGF22 binding 43.0
O=C(Nc1ccccc1F)N[C@@H]1CC[C@@H](CCNS(=O)(=O)c2ccc(F)cc2)O[C@@H]1CO	none (no result: dFosB act)
CC(C)N(C(=O)Cn1cc(SCC(=O)NCc2ccco2)c2ccccc21)C(C)C	FGF22 binding 1.7
N=c1n(CC(=O)c2ccc(Br)cc2)c2ccccc2n1Cc1ccccc1	dFosB act 35
C[C@@H]1CN([C@H](C)CO)C(=O)c2cc(N(C)C)ccc2O[C@@H]1CN(C)C(=O)Nc1ccc(C(F)(F)F)cc1	none (no result: dFosB act)
CC1=C/C(=C\C=C(C#N)C#N)N(C)c2ccccc21	F508del corr 10
C[C@@H]1CN([C@@H](C)CO)C(=O)c2cc(NC(=O)Nc3ccccc3)ccc2O[C@@H]1CN(C)S(=O)(=O)c1ccc(F)cc1	none (no result: dFosB act)
CCCNc1c(NS(=O)(=O)c2ccc(Br)cc2)c(=O)oc2ccccc12	dFosB act 46
O=S(=O)(c1ccc(F)cc1)N1CCN(C(=S)NCCc2ccccc2)CC1	none
Cc1ccc(-c2nc(Nc3cccc(O)c3)c3ccccc3n2)cc1	dFosB act 22.0
CN(C)/C=C(/C(=O)c1ccc(Cl)cc1)S(C)(=O)=O	none
Cc1ccc(C2CC(c3cccs3)=NN2C(=O)c2ccco2)o1 (configuration not stated)	FGF22 binding 44.3
Cc1noc(C)c1NC(=O)N(C)C[C@@H]1OCCCC[C@H](C)Oc2ccc(N(C)C)cc2C(=O)N([C@H](C)CO)C[C@@H]1C	none (no result: dFosB act)
CC(C)CC#Cc1cnc2c(c1)C(=O)N([C@H](C)CO)C[C@@H](C)[C@H](CN(C)S(C)(=O)=O)O2	S100A4 inh HTS 95.3 (no result: dFosB act)
CC(=O)N(C)C[C@@H]1Oc2ncc(-c3ccc(C)cc3)cc2C(=O)N([C@@H](C)CO)C[C@@H]1C	none (no result: dFosB act)
COc1cccc(CNC(=O)CSc2nc3ccc(C)cc3[nH]2)c1	F508del corr 8.4
O=C(Nc1cccc(Cl)c1)N1C[C@H]2[C@@H](c3ccccc31)[C@H](CO)N2Cc1ccccc1Cl	FGF22 binding 84 (no result: dFosB act)
CC(CC(=O)OCC(=O)NC1CCS(=O)(=O)C1)c1ccccc1 (configuration not stated)	FGF22 binding 42.9
COc1ccccc1-c1ccc([C@@H]2[C@@H](C#N)N(C(=O)C3CC3)[C@H]2CO)cc1	none (no result: dFosB act)
O=C(COc1ccccc1)Nc1nc2cc3c(cc2s1)OCCO3	none
O=C(COC(=O)CNC(=O)c1ccccc1F)NCCNC(=O)COC(=O)CNC(=O)c1ccccc1F	none
CO[C@H]1CN(C)C(=O)c2ccc(NC(=O)c3ccc(F)cc3)cc2OC[C@@H](C)N(C(=O)c2ccc(F)cc2)C[C@H]1C	none (no result: dFosB act)
Cn1cnnc1Sc1cc(N2CCN(S(=O)(=O)c3ccccc3)CC2)ccc1[N+](=O)[O-]	FGF22 binding 44.7
C/C(=N/NC(=O)c1ccco1)c1cccc(NC(=O)c2ccc(C)o2)c1	none (no result: S100A4 inh HTS, FGF22 binding, F508del corr)
COc1ccccc1CNC(=O)C(C)Sc1ccsc1[N+](=O)[O-] (configuration not stated)	none (no result: F508del corr)
C[C@@H]1CN([C@@H](C)CO)C(=O)c2ccccc2-c2ccccc2CO[C@@H]1CN(C)C(=O)Nc1ccccc1C(F)(F)F	none (no result: dFosB act)
COC(=O)C[C@@H]1CC[C@H]2[C@H](COc3ccc(NC(=O)Nc4ccccc4C)cc3C(=O)N2C)O1	none (no result: dFosB act)
COCC#Cc1ccc2c(c1)O[C@@H](CN(C)Cc1ccccc1)[C@@H](C)CN([C@@H](C)CO)S2(=O)=O	none (no result: dFosB act)
COc1ccc(-c2ccc(C3[C@@H]4CN(S(=O)(=O)c5cccc(C)c5)C[C@H]3N4)cc2)cc1 (some centres not stated)	none (no result: FGF22 binding, dFosB act)
O=C1CCCn2cc(nn2)COC[C@@H](Cc2ccccc2)N1	S100A4 inh HTS 117 (no result: dFosB act, F508del corr)
CCN(C(=O)COC(=O)CNC(=O)c1ccc2ccccc2c1)c1c(N)n(Cc2ccccc2)c(=O)[nH]c1=O	none
O=C(Nc1ccccc1F)N1CC(=O)N2[C@H](CO)[C@@H](c3ccc(-c4ccccc4)cc3)[C@H]2C1	S100A4 inh HTS 124 (no result: FGF22 binding, dFosB act)
COc1cccc(NC(=O)C[C@H]2CC[C@@H]3[C@H](COc4ccc(NC(=O)C5CCCCC5)cc4C(=O)N3C)O2)c1	none (no result: dFosB act)
C[C@@H]1CN([C@@H](C)CO)C(=O)c2cc(NC(=O)Cc3ccccc3)ccc2O[C@@H](C)CCCCO[C@@H]1CN(C)S(=O)(=O)c1ccc(F)cc1	none (no result: S100A4 inh HTS, dFosB act)
CCN(CC)S(=O)(=O)c1cc(NC(=O)CN2C(=O)NC3(CCCc4ccccc43)C2=O)ccc1C (configuration not stated)	none
Cc1ccc(S(=O)(=O)N[C@H]2CC[C@H](CCNC(=O)C3CC3)O[C@@H]2CO)cc1	none (no result: dFosB act)
CC(=O)NC(C)c1cc(Cl)c2cccnc2c1O (configuration not stated)	FGF22 binding 45
O=C(Nc1c(Cl)ccc2nsnc12)c1ccco1	FGF22 binding 44
ON(CCc1ccncc1)Cc1ccccc1	S100A4 inh HTS 72.1
O=C(C[C@@H]1CC[C@@H]2[C@H](COC[C@H](O)CN2Cc2ccc(Oc3ccccc3)cc2)O1)N1CCN(c2ccccc2)CC1	F508del corr 8.9 (no result: dFosB act)
Cc1noc(C)c1NC(=O)N(C)C[C@@H]1OCCCC[C@H](C)Oc2ccc(NC(=O)Nc3ccc4c(c3)OCO4)cc2C(=O)N([C@H](C)CO)C[C@@H]1C	none (no result: dFosB act)
S=C(NCc1ccco1)NCC1CCCO1 (configuration not stated)	F508del corr 11
CCOc1cccc(C(=O)Nc2cccc(NC(=O)c3ccco3)c2)c1	FGF22 binding 1.5
Cc1sc(NC(=O)CCCC(=O)O)c(C(N)=O)c1-c1ccccc1	FGF22 binding 43 (no result: F508del corr)
O=C(CCN1C(=O)/C(=C/c2cccs2)SC1=S)Nc1ccc(O)cc1	none
C[C@@H]1CN([C@H](C)CO)C(=O)c2cc(-c3ccc(C#N)cc3)cnc2O[C@@H]1CN(C)C(=O)c1ccccc1	none (no result: FGF22 binding, dFosB act)
Cc1cc(C)cc(N(C(=O)c2sc(C)nc2C)C(C(=O)NC(C)(C)C)c2ccncc2)c1 (configuration not stated)	FGF22 binding 43.4
COC(=O)c1cccc(NC2CC(=O)N(c3ccc(OC)c(OC)c3)C2=O)c1 (configuration not stated)	none (no result: S100A4 inh HTS, FGF22 binding, F508del corr)
Clc1ccc(-c2ccc(C=Nc3ccc(N4CCOCC4)cc3)o2)c(Cl)c1	none
O=C(c1cccs1)N1CCN=C1SCc1ccc(Cl)cc1	none

Screens (PubChem)
